Measurements taken from ChEMBL document CHEMBL1921779, “Pharmacological validation of Trypanosoma brucei phosphodiesterases B1 and B2 as druggable targets for African sleeping sickness” (J Med Chem, 2011).

Key:
[1] = Inhibition of His-tagged catalytic domain Trypanosoma brucei brucei PDEB1 expressed in baculovirus infected insect Sf21 cells
[2] = Inhibition of His-tagged catalytic domain Trypanosoma brucei brucei PDEB1 expressed in baculovirus infected insect Sf21 cells at 10 uM
Summary of the method: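 Single-concentration screen of purified His-tagged TbrPDEB1 catalytic domain (0.25 µg) at 37°C in 10 mM Tris pH 7.4, 0.2 mg/ml BSA, 10 mM MgCl2, 25 µM cAMP and excess 5'-nucleotidase. Inhibitor in DMSO (2%, 5% or 10% final) preincubated 10 min before substrate. BioMol green phosphate read-out at 620 nm; percent inhibition of initial velocity versus vehicle control.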

[3] = Inhibition of His-tagged catalytic domain Trypanosoma brucei brucei PDEB2 expressed in baculovirus infected insect Sf21 cells
[4] = system: Trypanosoma brucei brucei; experiment: Antitrypanosomal activity against blood stream Trypanosoma brucei brucei 427 after 48 hrs by Alamar blue assay; type: functional, organism-based; conditions: Trypanosoma brucei, 427, 48 h
[5] = Inhibition of His-tagged catalytic domain Trypanosoma brucei brucei PDEB1 expressed in baculovirus infected insect Sf21 cells at 100 uM
Summary of the method: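 Inhibitor preincubated 10 min before substrate, final DMSO 2%, 5% or 10%. BioMol green phosphate read at 620nm. Initial-velocity change versus vehicle; mean of ≥3 independent experiments.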

[6] = system: Trypanosoma brucei brucei; experiment: Cytotoxicity against Trypanosoma brucei brucei at 100 uM

For `CCCCOc1cc(CC2CNC(=O)N2)ccc1OC` (stereo unspecified) [RO-201724], the IC50 [1] was > 100 µM.
For `Cc1noc(/C(=C/c2cccc(-c3cc(C(C)(C)S(C)(=O)=O)cc4cccnc34)c2)c2ccc(S(C)(=O)=O)cc2)n1`, the inhibition [2] was > 50%.
In the case of `CCCOc1cc(C(=O)Nc2c(Cl)cncc2Cl)ccc1OC`, the IC50 [1] is reported as 13.6 µM, the IC50 [3] is reported as 9.4 µM and the EC50 [4] is reported as 13 µM.
In the case of `COc1cccc(Nc2c(C(N)=O)cnc3c(C)cc(S(=O)(=O)c4cccc(C(=O)N(C)C)c4)cc23)c1`, the inhibition [2] is reported as > 50%.
In the case of `COc1cc2ncnc(N3CC[C@@H](Oc4cnc5ccccc5n4)C3)c2cc1OC`, the inhibition [5] is reported as > 55%.
In the case of `COc1ccc(C(=O)Nc2c(Cl)cncc2Cl)cc1OC`, the IC50 [1] is reported as > 100 µM and the IC50 [3] is reported as > 100 µM.
For `CCOc1ccc(C(=O)Nc2c(Cl)cncc2Cl)cc1OCC`, the IC50 [1] was > 100 µM.
For `COc1ccc(C(=O)Nc2c(Cl)cncc2Cl)cc1OC(C)C`, the IC50 [1] was > 30 µM, the IC50 [3] was > 30 µM and the EC50 [4] was 27.6 µM.
For `COc1cc(C(=O)Nc2c(Cl)cncc2Cl)ccc1OC(C)=O`, the IC50 [1] was > 100 µM.
`COc1ccc(C(=O)Nc2c(Cl)cncc2Cl)cc1OCc1ccccc1` gave an IC50 [1] of 12.5 µM, an IC50 [3] of 11.2 µM and an EC50 [4] of 10.1 µM.
With `CS(=O)(=O)Oc1ccc2c(NC(N)=O)c(C(=O)c3ccc(Cl)cc3Cl)oc2c1` the IC50 [1] was > 10 µM and the IC50 [3] was > 10 µM.
`COc1cc2c(cc1OC)-c1c/c(=N\c3c(C)cc(C)cc3C)n(C)c(=O)n1CC2` [TREQUINSIN] showed an IC50 [1] of 12 µM, an IC50 [3] of 25.4 µM and an EC50 [4] of 5.8 µM. The inhibition [5] was > 50%.
For `COc1ccc(C2CNC(=O)C2)cc1OC1CCCC1` (stereo unspecified) [ROLIPRAM], the IC50 [1] was > 100 µM.
For `COc1cc(Cl)c(C(=O)Nc2c(Cl)cncc2Cl)cc1OC`, the IC50 [1] was > 100 µM.
With `COc1ccc(C(=O)Nc2c(Cl)cncc2Cl)c(Cl)c1OC` the IC50 [1] was > 100 µM.
Work on `COc1ccc(C(=O)Nc2c(Cl)cncc2Cl)cc1OC1CCCC1` yielded an IC50 [1] of 4.7 µM, an IC50 [3] of 11.4 µM and an EC50 [4] of 9.57 µM. For the same compound, the inhibition [5] was > 50%.
`CCCCOc1cc(C(=O)Nc2c(Cl)cncc2Cl)ccc1OC` gave an IC50 [1] of 7.7 µM, an IC50 [3] of 14.3 µM and an EC50 [4] of 17.7 µM.
In the case of `CCOc1cc(C(=O)Nc2c(Cl)cncc2Cl)ccc1OC`, the IC50 [1] is reported as 16.5 µM and the IC50 [3] is reported as 34 µM.
In the case of `O=C(Nc1c(Cl)cncc1Cl)c1ccc(OC(F)F)c(OCC2CC2)c1` [ROFLUMILAST], the IC50 [1] is reported as > 100 µM.
For `COc1cc(C(=O)Nc2c(Cl)cncc2Cl)cc(OC)c1OC`, the IC50 [1] was > 100 µM, the EC50 [4] was > 100 µM and the Activity [6] was 10%.
In the case of `OCCN(CCO)c1nc(N2CCCCC2)c2nc(N(CCO)CCO)nc(N3CCCCC3)c2n1` [DIPYRIDAMOLE], the IC50 [1] is reported as 72 µM and the inhibition [5] is reported as > 50%.
